Assay results published in ChEMBL document CHEMBL2417373, “Substituted tetrahydroisoquinolines as selective antagonists for the orexin 1 receptor” (J Med Chem, 2013).
Activity calls are given as the source filed them. The calls are words filed in the database; no cut-off is given here.

Columns and labels:
Orexin receptor type 2 = target: T1, Orexin receptor type 2 (Homo sapiens, UniProt O43614); assay: Antagonist activity at OX2 receptor (unknown origin)
T1 sequence (O43614 whole entry): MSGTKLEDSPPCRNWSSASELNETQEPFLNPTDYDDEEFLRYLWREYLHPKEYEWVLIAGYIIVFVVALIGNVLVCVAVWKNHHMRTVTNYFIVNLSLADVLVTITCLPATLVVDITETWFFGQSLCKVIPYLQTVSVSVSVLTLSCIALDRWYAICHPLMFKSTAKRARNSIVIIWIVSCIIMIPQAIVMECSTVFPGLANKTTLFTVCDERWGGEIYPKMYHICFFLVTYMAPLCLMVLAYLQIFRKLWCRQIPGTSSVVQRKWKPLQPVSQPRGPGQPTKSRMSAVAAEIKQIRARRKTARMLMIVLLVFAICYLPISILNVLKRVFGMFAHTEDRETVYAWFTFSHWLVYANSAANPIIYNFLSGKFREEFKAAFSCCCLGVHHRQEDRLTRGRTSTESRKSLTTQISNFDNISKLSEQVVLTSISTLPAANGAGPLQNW

Rattus norvegicus [1] = assay: Antiaddictive activity in Sprague-Dawley rat assessed as reduction of cocaine-induced conditioned place preference at 20 mg/kg, ip administered 10 mins before cocaine challenge measured for 15 mins; type: functional, organism-based; set-up: dose 20 mg/kg
Outline: (§1)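 Unbiased two-compartment place conditioning in rats. Pretest 30 min with free access, first 15 min scored. Rats excluded if >75% or <25% of time in one side. Eight alternating conditioning days, 30 min confinement, vehicle on odd days and drug on even days. In the combination group, compound was given 10 min before cocaine 10 mg/kg. Injection volume 1 mL/kg. Preference score = drug-side time on test day minus pretest.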

[2] = target: T2, Orexin/Hypocretin receptor type 1 (Homo sapiens) (UniProt O43613); assay: Agonist activity at OX1 receptor (unknown origin) expressed in RD-HGA16 cells assessed as calcium mobilization at 10 uM by fluorescence assay; type: functional, cell-based
T2 sequence (whole entry): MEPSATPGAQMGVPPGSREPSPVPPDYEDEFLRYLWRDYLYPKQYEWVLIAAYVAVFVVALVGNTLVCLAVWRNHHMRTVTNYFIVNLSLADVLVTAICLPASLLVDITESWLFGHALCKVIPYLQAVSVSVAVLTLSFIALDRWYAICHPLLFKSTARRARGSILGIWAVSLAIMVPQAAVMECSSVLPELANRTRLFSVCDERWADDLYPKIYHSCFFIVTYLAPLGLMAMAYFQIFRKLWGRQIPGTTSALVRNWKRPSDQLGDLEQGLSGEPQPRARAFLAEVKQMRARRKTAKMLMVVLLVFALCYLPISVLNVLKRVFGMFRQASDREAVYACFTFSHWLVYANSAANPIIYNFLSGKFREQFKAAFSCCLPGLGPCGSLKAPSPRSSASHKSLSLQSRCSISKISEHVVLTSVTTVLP

Rattus norvegicus [3] = assay: Induction of conditioned place preference in Sprague-Dawley rat at 20 mg/kg, ip measured for 15 mins; type: organism-based; set-up: dose 20 mg/kg, route intraperitoneal; details: in vivo, 0.25 h; outline: as §1
[4] = target: T2, Orexin/Hypocretin receptor type 1 (Homo sapiens); assay: Antagonist activity at OX1 receptor (unknown origin) expressed in RD-HGA16 cells assessed as inhibition orexin A-induced calcium mobilization by fluorescence assay; type: functional, cell-based
[5] = target: T3, Orexin receptor type 2 (Homo sapiens) (UniProt O43614); assay: Antagonist activity at OX2 receptor (unknown origin) expressed in RD-HGA16 cells assessed as inhibition orexin A-induced calcium mobilization by fluorescence assay; type: functional, cell-based
T3 sequence (whole entry): T1 sequence (O43614 whole entry)

Homo sapiens = organism: Homo sapiens; assay: Selectivity ratio of Ke for OX2 receptor (unknown origin) to Ke for OX1 receptor (unknown origin)

Row | IC50 (Orexin receptor type 2) [µM] | Activity [2] | Ke(app) [4] [nM] | Ke(app) [5] [µM] | Ratio (Homo sapiens) | SMILES | Activity (Rattus norvegicus [1]) | Activity (Rattus norvegicus [3])
1 | 8.1 |  |  |  |  | CNC(=O)[C@@H](c1ccccc1)N1CCc2cc(OC)c(OC)cc2[C@@H]1CCc1ccc(C(F)(F)F)cc1 [ALMOREXANT] |  | 
2 |  | inactive | 8.5 |  |  | COc1ccc(CC2c3cc(OCC(F)(F)F)c(OC)cc3CCN2CC(=O)NCc2cccnc2)cc1OC (centres undefined) | Active | Non-toxic
3 |  | inactive | 80 | > 10 | > 125 | COc1ccc(CC2c3cc(OC)c(OC)cc3CCN2CC(=O)N[C@@H](C)c2ccccc2)cc1OC (single isomer, unassigned; diastereomer 2) |  | 
